FLuc stim CS: affects firefly luciferase, flagging false hits in luciferase stimulation screens. P08659. ATPlite luciferase biochemical, luminescence, 10 min; 0 = ATP-free wells, 1 = DMSO control. activation factor at 10 µM. 200,000 tested, under 10 active. AID 1027;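 active = luciferase activation factor, scaled between plate controls, of at least 2 with compound at 10 µM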
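assay system = Luciferase/luciferin detection reagent, cell-free biochemical luciferase assay | also added = ATP substrate | times = 10 min post-reagent at room temperature | measured by = luminescence from luciferase reaction | measure = luciferase activation, seen as luminescence increase over controls | benchmarks = low control with PBS replacing ATP, high control enzyme plus ATP without compound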
STAT1 activator: increases IFN-gamma driven STAT1 reporter signal; activation (% of control), % at 5.5 µM; hit rate 2.6% among 200,000; NIH 3T3 STAT1-luciferase reporter, luminescence; 100% = IFN-gamma alone, no compound;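 active = activation above the screen-wide mean activation plus 3 SD, cut at about 130% in these data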
FLuc inh counter: Photinus pyralis luciferase inhibition counter-screen; ATPLite firefly luciferase biochemical luminescence, 10 min; inhibition, % at 10 µM; hit rate 1.5% among 200,000; AID 1006;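 active = inhibition above about 50% when tested at 10 µM, limit read from the data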
APP 5'UTR act: APP 5'UTR luciferase reporter activation. SH-SY5Y APP 5'UTR luciferase reporter, luminescence; zero percent = DMSO vehicle wells. activation, % at 2 µM. hit rate 1% among 190,000;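 active = activation above a set limit, based on mean plus 3 SD of controls, cut at about 140% in these data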
Rad51 HR inh: blocks human Rad51 in homologous recombination; Q06609; hRad51 DNA strand exchange, fluorescence dequenching; inhibition, % at 10 µM; hit rate 0.085% among 200,000;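 active = inhibition above 40% at the single screening dose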
Target sequence (Q06609 whole entry, looked up): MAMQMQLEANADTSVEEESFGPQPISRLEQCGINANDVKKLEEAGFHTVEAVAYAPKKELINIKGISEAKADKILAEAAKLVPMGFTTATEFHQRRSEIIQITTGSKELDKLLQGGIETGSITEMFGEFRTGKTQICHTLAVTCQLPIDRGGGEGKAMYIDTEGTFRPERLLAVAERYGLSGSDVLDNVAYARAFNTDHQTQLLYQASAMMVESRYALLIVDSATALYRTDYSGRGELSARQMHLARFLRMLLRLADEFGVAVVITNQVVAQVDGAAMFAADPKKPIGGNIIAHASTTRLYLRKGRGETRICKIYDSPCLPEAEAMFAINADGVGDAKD
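Assay system: Human Rad51 nucleoprotein filaments preassembled on unlabelled ssDNA | Reagent: Donor/quencher-labelled 47-bp dsDNA substrate | Doses: One concentration, 10 µM final | Times: 37 °C 15-min filament assembly, 30-min compound preincubation, 15-min exchange | Technique: Fluorescein emission 520 nm, excitation 485 nm | Benchmarks: Plate control and blank wells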
NF-kB expr up: NF-kB expression increase, human neuronal cells; NF-kB reporter expression; stronger effect = higher value; fold change at 12.5 µM; hit rate 1.6% among 190,000; in the data active = fold change above about 3.3
STAT1 activ conf: STAT1 activation, confirmation assay | NIH 3T3 STAT1-luciferase reporter, IFN-gamma potentiation, luminescence; 100% = IFN-gamma EC80 alone, no compound | shares compounds with STAT1 activator | activation (% of control), % at 5.7 µM | AID 1262 | hit rate 97% among 1,200;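 active = activation above a set limit carried over from the earlier primary STAT1 screen, cut at about 140% in these data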
NFkB act STAT1ct: NF-kappaB activation in STAT1 activator counter-screen; shares compounds with STAT1 activator; HEK293T NF-kB luciferase reporter, TNF-alpha stimulated, luminescence; 100% = TNF-alpha with vehicle only; activation (% of control), % at 5.7 µM; hit rate 43% among 1,200;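 active = activation above the mean of solvent-only control wells plus 3 SD, set per campaign, cut at about 130% in these data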;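 also: TNF-alpha given at a submaximal dose yielding about 80% of full reporter signal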
STAT3 act STAT1c: human STAT3 activation in STAT1 activator counter-screen; hit rate 46% among 1,200; shares compounds with STAT1 activator; activation (% of control), % at 5.7 µM; AID 1316; U3A cells STAT3-luciferase reporter, IL-6, luminescence; cells lack STAT1; 100 = IL-6 alone, no compound effect;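 active = activation above the solvent-only control well mean plus 3 SD, set per plate batch, cut at about 110% in these data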;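 also: higher means more STAT3 reporter activation so hits are non-selective activators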
Hits are given with their value; . = inactive; / = no result given. In the library only some 3.9% were active in any assay of this set; here they are far more common.

SMILES	FLuc stim CS	STAT1 activator	FLuc inh counter	APP 5'UTR act	Rad51 HR inh	NF-kB expr up	STAT1 activ conf	NFkB act STAT1ct	STAT3 act STAT1c
Fc1ccc(-c2nnsc2Sc2ccccn2)cc1	.	.	.	.	.	.	/	/	/
CN(c1ccccc1)c1ccc(/C=N/N2CCOCC2)cc1	.	172	70	.	.	6.8	197	.	.
O=S1(=O)N=C(Nc2nc3c(s2)CCCC3)c2ccccc21	.	152	87	.	/	6.2	194	.	126
O=c1c2ccccc2cnn1-c1ccc(Cl)cc1	.	166.2	.	.	.	5.07	192.2	.	127.7
O=C1CC(C2CCCO2)C(=O)N1c1ccc(Cl)c(Cl)c1 (stereo not drawn)	.	.	.	.	/	/	/	/	/
O=C(COC(=O)c1ccc(Br)cc1)NCCc1ccccc1	.	.	.	.	.	.	/	/	/
O=C(CCNC(=O)c1ccccc1Cl)Nc1nccs1	.	.	.	.	.	.	/	/	/
O=C1C(c2cc(=O)c3ccccc3[nH]2)=C(O)c2ccccc21	.	190.7	89.1	144.1	.	7.02	193.5	.	118.4
C/C=C1\COC(C(=O)NCc2ccccc2)(C(F)(F)F)C=C1C=C(C)C (stereo not drawn)	/	/	/	/	.	/	/	/	/
COc1ccc(N=Cc2sc(O)c3ccccc23)cc1	.	173	.	214	.	13	331	154	.
CCc1nnc(NC(=O)C2COc3ccccc3O2)s1 (stereo not drawn)	.	.	.	.	.	.	/	/	/
CC(C)(C)c1ccc(OCCn2ccccc2=O)cc1	.	177	.	.	.	5.5	197	.	117
Cc1cnc(C(=O)Nc2ccc(C(C)C)cc2)cn1	.	159	.	.	.	4.5	180	136	.
COC(=O)c1ccc(N=NNc2cccc(Br)c2)cc1	.	151.7	.	.	.	3.32	224.5	134.1	129.3
COc1cccc2cc(-c3cn4ccc(C)cc4n3)c(=O)oc12	/	169	/	.	.	/	218	134	.
N#CC1=C2SC=C(c3ccc(Br)cc3)N2CCCC1=O	.	157	.	176	.	6.8	194	147	.
NC(Cc1ccccc1)C(O)(c1ccccc1)c1ccccc1 (stereo not drawn)	.	.	.	.	.	.	/	/	/
CNC(=O)c1nn(-c2ccc(C)cc2)ccc1=O	.	.	.	.	.	.	/	/	/
C=CCn1c(C)cc(C(=O)COC(=O)c2ccc(N)c([N+](=O)[O-])c2)c1C	.	164	.	211	.	4.4	243	.	112
CCc1cc2c(=O)c(-c3ccc4c(c3)OCCO4)coc2cc1OS(C)(=O)=O	.	156	52	.	.	.	160	137	117
O=C(Cc1ccccc1F)Nc1ccc(SC(F)F)cc1	.	162	.	153	.	5.3	169	.	127
O=C(/C(C=Nc1cccc(C(F)(F)F)c1)=C(/O)c1ccco1)C(F)(F)F	.	.	.	.	.	.	/	/	/
O=C(O)CC/C(=N/NC(=O)c1cccs1)c1ccccc1	.	157	.	.	/	.	134	.	.
Cc1ccc2nc(NC(=O)CCn3cccc3)sc2c1	.	152	.	.	.	.	141	.	.
C/C(=N\NC(=O)c1ccc(CSc2nncn2C)cc1)c1cccs1	.	.	.	.	.	.	/	/	/
NC1=C(O)C(=O)C(c2ccccc2)O1 (stereo not drawn)	/	/	/	/	.	/	/	/	/
Cc1ccc(NC(=S)NNS(=O)(=O)c2ccc3ccccc3c2)cc1Cl	.	.	.	.	/	/	/	/	/
COc1ccc2cc(C(C)=O)c(=O)oc2c1	.	.	.	.	/	.	/	/	/

Screening results (PubChem BioAssay)
